From PubChem
In the library only some 3.8% were active in any assay of this set; here they are far more common.
SDO1 yeast rescue: sdo1-depleted yeast growth rescue; z-score at 10 µM; S. cerevisiae sdo1-depleted JHY4D growth rescue, OD600 30 h; hits give high values; pdr5 snq2 efflux-pump mutant strain; 140,000 compounds, 0.21% hits;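 active = z-score above 3 at both the 24 hr and the 30 hr optical density reads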;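 also: z-score against mean and SD of all compound wells on the same plate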
Measles CPE: protection of cells from measles virus; Measles virus-infected cells, CPE protection, absorbance; protection (pct of control), % at 4 µM; 140,000 compounds, 1.5% hits; AID 841; in the data active = protection mostly above about 24%, no sharp cut-off; inactive = mostly below about 26%
BB579 growth dn: chemicals that inhibit yeast BB579 growth in restrictive medium (lifespan-shortening candidates); 140,000 compounds, 0.51% hits; S. cerevisiae BB579 growth, OD615, 48 h; inhibition, % at 10 µM;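 active = inhibition above a set limit, 3 SD over the mean compound inhibition, cut at about 44% in these data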
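test system = yeast BB579 (DeaD) | buffer or medium = restrictive CSMM-D medium | doses = single compound dose of 10 µM, 0.25% DMSO final | times = 4 h preincubation and 48 h exposure at 30 °C | technique = culture absorbance at 615 nm | benchmarks = amphotericin B 10 µg/mL, positive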
RAM inhibit: inhibitors of the yeast RAM network; S. cerevisiae dse1pr::URA3 reporter, 5-FOA growth OD615, 2 d; analog-sensitive cbk1-as2 kinase mutant strain; inhibition, % at 50 µM; 190,000 compounds, 1.8% hits;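 active = inhibition above a set limit, 3 SD over mean compound inhibition, cut at about 8.4% in these data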;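 also: 0% = DMSO-only wells with no growth and 100% = 10 µM 1-NA-PP1 full growth; inhibition rescues growth on 5-FOA so higher OD means more RAM inhibition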
Yeast lifespan up: extends the lifespan of yeast; inhibition of the nicotinamide effect, % at 10 µM; S. cerevisiae growth with nicotinamide, OD615; deaD strain in restrictive glucose medium; 130,000 compounds, 0.68% hits; AID 775;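 active = inhibition above a set limit, placed 3 SD over the median of all compounds, cut at about 26% in these data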;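 also: 0% = nicotinamide-treated wells and 100% = cells grown without nicotinamide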
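assay system = DeaD-strain S. cerevisiae | measured by = absorbance at 615 nm | probe or stimulus = nicotinamide 1.5 mM | buffer or medium = CSMM-D glucose medium, restrictive | times = 48 h at 30 °C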
RAM efflux-def: RAM network inhibition, efflux-deficient strain; S. cerevisiae efflux-deficient reporter strain, 5-FOA growth OD615, 2 days; max inhibition, %; 1,200 tested, under 10 active; shares compounds with RAM inhibit; call rule not given here;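 also: plate controls were vehicle for no effect and reference inhibitor for full effect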
* = called active by the depositor; . = not tested or not shown.

SMILES | SDO1 yeast rescue | Measles CPE | BB579 growth dn | RAM inhibit | Yeast lifespan up | RAM efflux-def
COc1ccccc1OCC(=O)N(Cc1nc(-c2ccccc2)no1)C1CCCCC1 | -1.7 | 3 | -47 | 13* | -1 | 2
COC(=O)c1c(NC(=O)c2ccc(N(C)S(=O)(=O)c3ccc(C)cc3)cc2)sc2c1CCCC2 | 1.1 | 4 | -35 | 4 | 9 | .
COC(=O)Cc1csc(Nc2ccc(F)c(Cl)c2)n1 | . | . | . | 1 | . | .
O=C(O)Cc1cc(I)c(Oc2ccc(O)c(I)c2)c(I)c1 | -0.83 | 5 | 66* | 17* | 31* | 2
CC(C)S(=O)(=O)C1=NSC2=NC(=O)/C(=C\c3ccc(-c4ccccc4)o3)C(=N)N21 | 1.2 | 2 | 1 | 14* | 4 | 4
Cc1ccc(NC2(c3nnnn3-c3c(C)cccc3C)CCCCC2)cc1 | -0.25 | 5 | 3 | 2 | 0 | .
CCOC(=O)c1ccccc1NC(=O)c1c(O)c2ccccc2n(CC)c1=O | -0.73 | 18 | -63 | 11* | 5 | 2
NC(=O)C1CCN(CC(=O)NC(=O)NC2CCCC2)CC1 | . | . | . | -1 | . | .
Cc1ccc(-c2nnc(SCC#CCOC(=O)c3cccs3)o2)cc1 | -0.8 | 8 | -17 | 5 | -3 | .
Cc1ccc(C(OCC(C)(C)C[N+](C)(C)C)c2ccccc2)cc1 (stereo not given) | . | . | . | 2 | . | .
Cc1sc2nc(SCc3ccccc3)n(Cc3ccco3)c(=O)c2c1C | 0.92 | 9 | -42 | 13* | -9 | 4
CCCCOC(=O)c1ccc(NC(=O)c2c(Cl)ccc(Cl)c2OC)cc1 | -0.18 | 6 | -36 | 18* | 0 | 3
Clc1cccc(Nc2nc(-c3cccnc3)cs2)c1 | . | . | . | 0 | . | .
CC(=C\c1ccccc1)/C=C1/SC(=S)N(C(C(=O)O)C(C)C)C1=O (stereo not given) | . | . | . | 21* | . | 4
CCN(CC(=O)Nc1ccc2c(c1)OCCO2)c1nc(-c2cccnc2)nc2ccccc12 | -0.83 | 8 | -57 | 2 | -13 | .
O=C(C(Sc1ccccc1)c1ccccc1)N1CCN(c2ccccc2)CC1 (stereo not given) | -0.75 | 5 | -34 | 21* | 12 | 2
COc1ccc2c(c1)O[C@@H](c1cccc(C(F)(F)F)c1)[C@H](O)C2=O | -0.87 | 7 | 5 | -2 | 8 | .
O=C(c1ccccc1)[C@H]1CC=CC[C@H]1C(=O)O | -0.15 | 8 | -13 | 2 | 2 | .
Cc1ccc(N2CC(C(=O)O)CC2=O)cc1 (stereo not given) | . | . | . | 1 | . | .
O=C(O)c1cc(N2N=C(C(F)(F)F)/C(=C/C=C/c3ccco3)C2=O)ccc1Cl | . | . | . | 14* | . | 6
COc1ccc(N2CCN(c3oc(COc4ccc(Cl)cc4)nc3C#N)CC2)cc1 | -1 | 8 | -13 | 13* | -8 | 5
Cc1ccc(C)c(S(=O)(=O)Nc2ccc3scnc3c2)c1 | -0.72 | 6 | -11 | 4 | -6 | .
CCCCOc1ccc(CNn2c(C)nc3ccccc3c2=O)cc1 | -0.17 | 26 | -46 | 15* | -8 | 2
Cc1ccc(C2(CCNS(=O)(=O)c3ccc(C)cc3)CCOC(C(C)C)C2)cc1 (stereo not given) | -0.6 | 3 | -25 | 15* | 2 | 5
COc1ccccc1OCCCC(=O)Nc1ccc([N+](=O)[O-])cc1Br | . | . | . | 4 | . | .
CCc1ccc(N(C(=O)c2csnn2)C(C(=O)NC(C)(C)CC)c2ccccn2)cc1 (stereo not given) | . | . | . | 0 | . | .
Cc1cc(C)c(OCCNC(=O)c2ccccc2Sc2ccccc2C#N)c(C)c1 | -0.51 | 5 | -35 | 20* | 2 | 5
CCc1ccc(N/C(SCc2cccc(F)c2)=C(/C#N)C(=O)NCc2ccco2)cc1 | -0.14 | 2 | -20 | 16* | 7 | 5
CCCCCOc1ccc(NC(=O)c2cc(SC)ccc2Cl)cc1 | -0.34 | 6 | -30 | 13* | 10 | 2
COc1ccc2c(c1)C(=O)/C(=C/C=C/c1ccccc1)CC2 | -0.78 | 19 | -62 | 15* | . | 4
